This is an account of results in ChEMBL document CHEMBL4665669, “Novel tertiary sulfonamide derivatives containing benzimidazole moiety as potent anti-gastric cancer agents: Design, synthesis and SAR studies” (Eur J Med Chem, 2019).

The subject of one assay is MGC-803. Description: Anticancer activity against human MGC-803 cells assessed as inhibition of cell proliferation after 48 hrs by MTT assay. Format: functional, cell-based. The note with it: MGC-803, 48 h. The method in brief: (§1)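 MTT assay with 48 h compound exposure. MTT solution was then added and incubated 4 h at 37 °C, the supernatant discarded and formazan dissolved in DMSO, with absorbance read at 490 nm. IC50 values were calculated from three independent experiments, reported as mean SD.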
Background: Tetrazolium dyes change colour on reduction, which living cells bring about.

The subject of a further assay is MCF7. Description: Anticancer activity against human MCF7 cells assessed as inhibition of cell proliferation after 48 hrs by MTT assay. Format: functional, cell-based. The settings on record: MCF7, 48 h. The procedure, abridged: as §1
A further assay relates to PC-3. Description: Anticancer activity against human PC-3 cells assessed as inhibition of cell proliferation after 48 hrs by MTT assay. In kind it is functional, cell-based. The note with it: PC-3, 48 h. The procedure, abridged: as §1
Assay [1] in a line: Inhibition of HIF in human LN229 cells transfected with HRE-luc/LacZ by dual luciferase reporter gene assay. Format: cell-based. The note with it: LN-229. For orientation: In a reporter assay the amount or activity of a reporter protein is the signal.
A further assay has as its system HGC-27. Description: Anticancer activity against human HGC-27 cells assessed as inhibition of cell proliferation after 48 hrs by MTT assay. In kind it is functional, cell-based. The note with it: HGC-27, 48 h. The procedure, abridged:
as §1

In the next assay the test system is SGC-7901. Description: Anticancer activity against human SGC-7901 cells assessed as inhibition of cell proliferation after 48 hrs by MTT assay. Format: functional, cell-based. The settings on record: SGC-7901, 48 h. The method in brief:
as §1

The test system of the next assay is GES1. Description: Cytotoxicity against human GES1 cells assessed as inhibition of cell proliferation after 48 hrs by MTT assay. Format: cell-based. The note with it: GES1, 48 h. The procedure, abridged:
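Normal gastric epithelial GES-1 cells were exposed to compound for 48 h. MTT was then added for 4 h at 37 °C. Formazan was dissolved in DMSO after the supernatant was removed, and absorbance was read at 490 nm. IC50 was computed from three independent experiments, given as mean SD.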

The target in the next assay is Carbonic anhydrase 9 (Homo sapiens, UniProt Q16790). Description: Inhibition of recombinant human CA9 preincubated for 15 mins by phenol red dye based stopped flow CO2 hydration assay.

In the case of `COc1cc(N(Cc2nc3ccccc3[nH]2)C(=O)c2ccc(F)cc2)cc(OC)c1OC`, the IC50 is 23.6 µM in the assay with MGC-803, 45.2 µM with MCF7 and 21.9 µM in the assay with PC-3.

Take `COc1cc(N(Cc2nc3ccccc3[nH]2)S(=O)(=O)c2ccc(Br)cc2)cc(OC)c1OC`: the IC50 in the assay with MGC-803 worked out at 2.19 µM; in the assay on MCF7 it was 7.74 µM; with PC-3, 6.89 µM.

Consider `COc1ccc(CN(c2cc(OC)c(OC)c(OC)c2)S(=O)(=O)c2c(C)cc(C)cc2C)cc1`, for which the IC50 in the assay with MGC-803 was found to be 6.44 µM; in the assay with MCF7 it was 18.7 µM; with PC-3, 14.8 µM.

Consider `COc1ccc(CN(c2cc(OC)c(OC)c(OC)c2)S(=O)(=O)c2ccc(C(C)(C)C)cc2)cc1`, for which the concentration for half-maximal inhibition (IC50) in the assay on MGC-803 amounted to 10.3 µM; in the assay on MCF7, 32.7 µM; in the assay with PC-3 it was 28.6 µM.

In the case of `COc1cc(N(Cc2nc3ccccc3[nH]2)C(=O)c2ccccc2)cc(OC)c1OC`, the concentration for half-maximal inhibition (IC50) with MGC-803, in the assay on MCF7 and with PC-3 was above 50 µM throughout.

Take `COc1cc(N(Cc2nc3ccccc3[nH]2)C(=O)c2ccc(Br)cc2)cc(OC)c1OC`: the IC50 in the assay on MGC-803 was 14.6 µM; in the assay with MCF7, above 50 µM; with PC-3, 19.9 µM.

Regarding `Cc1ccc(N(Cc2nc3ccccc3[nH]2)S(=O)(=O)c2ccc(C)cc2)cc1`, the IC50 is 41.2 µM with MGC-803, above 50 µM in the assay with MCF7 and 48.9 µM with PC-3.

With `COc1cc(N(Cc2ccc(F)cc2)S(=O)(=O)c2ccc(C)cc2)cc(OC)c1OC`, the IC50 in the assay with MGC-803 was determined as 3.75 µM; in the assay with MCF7 it was 19.2 µM; with PC-3, 20.7 µM.

For `COc1cc(N(Cc2nc3ccccc3[nH]2)C(=O)c2ccc(C)cc2)cc(OC)c1OC`, the IC50 in the assay with MGC-803 worked out at 30.5 µM; in the assay on MCF7, 49.2 µM; in the assay with PC-3 it was 42 µM.

For the molecule `COc1cc(N(Cc2ccc(Br)cc2)S(=O)(=O)c2ccc(C)cc2)cc(OC)c1OC`, the IC50 in the assay with MGC-803 was found to be 1.61 µM; in the assay with MCF7 it was 10.9 µM; in the assay with PC-3, 4.68 µM.

`COc1ccc(C(=O)N(Cc2nc3ccccc3[nH]2)c2cc(OC)c(OC)c(OC)c2)cc1OC`: the figures for the IC50 in the assay on MGC-803, with MCF7 and in the assay on PC-3 were 22.4 µM, above 50 µM and 34.9 µM, respectively.

Turning to `COc1cc(N(Cc2nc3ccccc3[nH]2)S(=O)(=O)c2ccccc2)cc(OC)c1OC`, the IC50 in the assay on MGC-803 was determined as 12.4 µM; in the assay with MCF7, 27.3 µM; in the assay on PC-3 it was 25.5 µM.

For the molecule `COc1ccc(CN(c2cc(OC)c(OC)c(OC)c2)S(=O)(=O)c2ccccc2)cc1`, the IC50 in the assay with MGC-803, in the assay on MCF7 and in the assay on PC-3 was above 50 µM each time.

Turning to `COc1cc(N(Cc2nc3ccccc3[nH]2)C(=O)c2cccc(Cl)c2)cc(OC)c1OC`, the 50% inhibitory concentration (IC50) with MGC-803 was above 50 µM; in the assay with MCF7, 34.9 µM; in the assay on PC-3 it was above 50 µM.

Turning to `COc1ccc(S(=O)(=O)N(Cc2nc3ccccc3[nH]2)c2cc(OC)c(OC)c(OC)c2)cc1OC`, the 50% inhibitory concentration (IC50) was determined as 22.5 µM in the assay with MGC-803, 47.7 µM in the assay on MCF7 and 30.4 µM in the assay with PC-3.

Take `Cc1ccc(S(=O)(=O)N(Cc2nc3ccccc3[nH]2)c2ccc(Cl)cc2)cc1`: the IC50 came to 24.8 µM with MGC-803, 38.3 µM in the assay on MCF7 and 42.2 µM in the assay with PC-3.

For the molecule `COc1cc(N(Cc2nc3ccccc3[nH]2)C(=O)c2ccc(C(C)(C)C)cc2)cc(OC)c1OC`, the half-maximal inhibitory concentration (IC50) is above 50 µM in the assay with MGC-803, 48.8 µM with MCF7 and 46 µM in the assay on PC-3.

Consider `COc1cc(N(Cc2ccccc2)S(=O)(=O)c2ccc(C)cc2)cc(OC)c1OC`, for which the half-inhibitory concentration (IC50) amounted to 3.57 µM in the assay on MGC-803, 10.2 µM in the assay with MCF7 and 7.81 µM in the assay on PC-3.

Regarding `COc1ccc(CN(c2cc(OC)c(OC)c(OC)c2)S(=O)(=O)c2ccc(C)cc2)cc1`, the half-maximal inhibitory concentration (IC50) with MGC-803 is 4.34 µM; in the assay with MCF7, 10.1 µM; with PC-3, 8.22 µM.

In the case of `COc1ccc(CN(c2cc(OC)c(OC)c(OC)c2)S(=O)(=O)c2ccc(OC)c(OC)c2)cc1`, the concentration for half-maximal inhibition (IC50) with MGC-803 stood at 8.31 µM; in the assay on MCF7 it was 22.7 µM; in the assay with PC-3 it was 20.1 µM.

As for `Cc1ccc(S(=O)(=O)N(Cc2nc3ccccc3[nH]2)c2ccccc2)cc1`, the IC50 in the assay with MGC-803 was 45.2 µM; in the assay with MCF7, 49.7 µM; in the assay on PC-3, above 50 µM.

In assay [1], `COc1ccc(S(=O)(=O)N(Cc2ccc3c(c2)OC(C)(C)C=C3)c2ccccc2)cc1OC` registered a half-maximal inhibitory concentration (IC50) of 0.59 µM.

With `COc1ccc(N(Cc2nc3ccccc3[nH]2)S(=O)(=O)c2ccc(C)cc2)cc1OC`, the IC50 in the assay on MGC-803, with MCF7 and with PC-3 was above 50 µM each time.

As for `COc1cc(N(Cc2cccc(C)c2)S(=O)(=O)c2ccc(C)cc2)cc(OC)c1OC`, the 50% inhibitory concentration (IC50) came out at 4.34 µM in the assay on MGC-803, 14.3 µM in the assay on MCF7 and 8.58 µM with PC-3.

`COc1cc(N(Cc2nc3ccccc3[nH]2)S(=O)(=O)c2ccccc2Cl)cc(OC)c1OC`: the values for the half-maximal inhibitory concentration (IC50) in the assay on MGC-803, in the assay on MCF7 and with PC-3 were 19.1 µM, 38.1 µM and 34.5 µM, respectively.

As for `Cc1ccc(S(=O)(=O)N(Cc2nc3ccccc3[nH]2)c2ccc(F)cc2)cc1`, the results for the 50% inhibitory concentration (IC50) in the assay on MGC-803, in the assay on MCF7 and with PC-3 were 34.6 µM, above 50 µM and 45 µM, respectively.

As to `COc1cc(N(Cc2nc3ccccc3[nH]2)S(=O)(=O)c2ccc(C(C)(C)C)cc2)cc(OC)c1OC`, the IC50 is 24.1 µM with MGC-803, 33.6 µM in the assay on MCF7 and 29.8 µM with PC-3.

Regarding `O=c1[nH]cc(F)c(=O)[nH]1` [FLUOROURACIL], the IC50 in the assay on HGC-27 came out at 4.28 µM; with SGC-7901 it was 5.54 µM; in the assay on MCF7, 17.1 µM; with GES1 it was 10.2 µM; in the assay with PC-3, 18.4 µM.

Turning to `Cc1ccc(N(CC(C)F)S(=O)(=O)c2ccc([N+](=O)[O-])cc2)cc1` (configuration not stated), the IC50 on Carbonic anhydrase 9 amounted to 0.0042 µM.

Take `COc1ccc(N(Cc2nc3ccccc3[nH]2)S(=O)(=O)c2ccc(C)cc2)cc1`: the half-maximal inhibitory concentration (IC50) in the assay with MGC-803, with MCF7 and in the assay on PC-3 was above 50 µM throughout.

For `COc1cc(N(Cc2nc3ccccc3[nH]2)S(=O)(=O)c2ccc(F)cc2)cc(OC)c1OC`, the IC50 with MGC-803 stood at 5.68 µM; in the assay on MCF7 it was 9.38 µM; in the assay with PC-3 it was 7.99 µM.

Consider `COc1cc(N(Cc2ccc(Cl)cc2)S(=O)(=O)c2ccc(C)cc2)cc(OC)c1OC`, for which the figures for the IC50 in the assay on MGC-803, with MCF7 and in the assay with PC-3 were 1.72 µM, 18.6 µM and 14.6 µM, respectively.

`COc1cc(N(Cc2csc3ccc(Cl)cc23)S(=O)(=O)c2ccc(C)cc2)cc(OC)c1OC`: the figures for the half-inhibitory concentration (IC50) with MGC-803, in the assay with MCF7 and with PC-3 were 3.45 µM, 8.95 µM and 15.2 µM, respectively.

Broadly, the IC50 is the midpoint of a concentration-inhibition curve.
